The entries come from a sample that favours hits as a whole.
NOD2 RIPK2 PPI: blocks binding of human NOD2 to RIPK2; O43353; actives 0.38% (n = 360,000); inhibition, % at 4.98 µM; CHO BLA complementation NOD2-RIPK2, CCF4 ratio; in the data active = inhibition above about 21%;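 also: 0% = vehicle only and 100% = reference blocker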
Target sequence (O43353 whole entry, looked up): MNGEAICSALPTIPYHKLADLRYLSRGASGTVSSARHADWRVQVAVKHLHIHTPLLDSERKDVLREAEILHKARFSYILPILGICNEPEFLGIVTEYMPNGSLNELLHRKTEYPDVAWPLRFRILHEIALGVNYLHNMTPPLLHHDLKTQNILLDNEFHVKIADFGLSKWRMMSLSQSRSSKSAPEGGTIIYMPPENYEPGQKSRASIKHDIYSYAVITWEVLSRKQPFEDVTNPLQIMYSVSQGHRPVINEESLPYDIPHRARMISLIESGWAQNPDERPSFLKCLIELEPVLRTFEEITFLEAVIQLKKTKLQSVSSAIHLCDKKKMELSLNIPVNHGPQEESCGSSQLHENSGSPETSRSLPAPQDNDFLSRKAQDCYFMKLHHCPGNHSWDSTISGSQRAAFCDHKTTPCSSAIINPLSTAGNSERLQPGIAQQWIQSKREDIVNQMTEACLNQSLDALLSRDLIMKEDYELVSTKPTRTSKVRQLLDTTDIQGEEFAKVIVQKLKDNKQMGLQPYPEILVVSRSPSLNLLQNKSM
TLR9-MyD88 block: inhibitors of human TLR9-MyD88 binding. CHO BLA complementation TLR9-MyD88, CCF4 FRET ratio. inhibition, % at 4.98 µM. AID 504734. Q9NR96+Q99836. actives 0.21% (n = 340,000);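 active = inhibition above the mean over all tested compounds plus 3 SD, cut at about 21% in these data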;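 also: 0% = DMSO only wells and 100% = clavulanate BLA inhibitor control wells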
TLR4 MyD88 comp: blocks binding of human TLR4 to MyD88; HeLa CL3-4 TLR4/MyD88 BLA complementation, FRET ratio; inhibition, % at 8.4 µM; O00206+Q99836; actives 0.18% (n = 200,000); in the data active = inhibition above about 25%;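 also: 0% = vehicle and 100% = reference inhibitor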
CHOP UPR activ: activators of apoptotic arm of unfolded protein response (CHOP); CHO-CHOP luciferase reporter, UPR activation, luminescence; percent of tunicamycin response over DMSO baseline; activation, % at 10 µM; actives 0.34% (n = 330,000); AID 449763;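 active = at 10 µM dose, activation of 40% or more, normalized to positive control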;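 also: 100% = tunicamycin at 10 µg/mL and 0% = DMSO alone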
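Test system: CHO-CHOP cells, stable luciferase reporter of PERK-eIF2a-CHOP signalling | Quantity: 500 CHO-CHOP cells per well | Buffer or medium: F12 plus 10% serum | Compound dosing: 10 µM single point, 0.5% DMSO | Schedule: 6 h compound treatment, 37 °C | Signal: Luciferase luminescence | Control set: Tunicamycin high control, DMSO low control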
XBP1 UPR activ: adaptive UPR (XBP1) activation; CHO-XBP1 luciferase reporter, IRE1-XBP1 UPR activation, luminescence; percent of tunicamycin response, DMSO as zero; activation, % at 20 µM; actives 0.33% (n = 330,000); AID 463104;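 active = versus positive control, 20 µM dose yields 30% or more activation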;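 also: 100% = tunicamycin at 10 µg/mL and 0% = DMSO only wells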
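Material: CHO-XBP1 cells stably carrying IRE1-XBP1-driven luciferase reporter / Amount: 1000 cells per well / Compound: 20 µM, 1% DMSO / Times: 6 h treatment, 37 °C / Detection: luciferase luminescence / Measure: % activation of reporter signal versus tunicamycin and DMSO controls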
CHOP inh: CHOP inhibition in unfolded protein response | actives 3.8% (n = 220,000) | AID 2732 | CHO-K1 CHOP-promoter luciferase, tunicamycin-induced, 15-18 h | inhibition, % at 10 µM;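 active = compounds that reduced the stress-induced luciferase reporter signal by more than about 70% of percent inhibition, limit read from the data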;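 also: 0% = tunicamycin plus vehicle and 100% = wells without tunicamycin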
NOD2 RIPK2 conf: confirmation of human NOD2-RIPK2 interaction inhibitors. shares compounds with NOD2 RIPK2 PPI. AID 624370. actives 70% (n = 1,200). CHO cells, NOD2-RIPK2 BLA complementation, CCF4 FRET. inhibition, % at 4.98 µM;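 active = mean inhibition across replicates above a set limit taken from the earlier primary screen, cut at about 21% in these data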;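 also: 0% = DMSO-only wells and the high end = clavulanate BLA-blocked wells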
BLA counter: hits BLA reporter in NOD2-RIPK2 inhibitor counterscreen | shares compounds with NOD2 RIPK2 PPI | CHO BLA reporter, CCF4 FRET ratio | inhibition, % at 4.98 µM | actives 57% (n = 1,200) | AID 624371;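 active = mean inhibition above the low-control mean inhibition plus three low-control SD, cut at about 11% in these data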;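 also: 0% = DMSO only wells and 100% = clavulanate high control wells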
Starred values were filed as active, the others as inactive; . = no result given.

SMILES | NOD2 RIPK2 PPI | TLR9-MyD88 block | TLR4 MyD88 comp | CHOP UPR activ | XBP1 UPR activ | CHOP inh | NOD2 RIPK2 conf | BLA counter
OC[C@@H]1[C@@H](c2ccccc2)C(c2cccc(Cl)c2)=NN1c1ccccc1 | 32.6* | -4.3 | . | -0.1 | -0.3 | . | 27.4* | 53.8*
CCN1CCN(c2ccc(NC(=O)COc3ccc([N+](=O)[O-])cc3)cc2)CC1 | 21.0* | -0.2 | . | -0.6 | -3.3 | . | -1.7 | -2.0
COc1ccc(OC)c(/C=C/C(=O)OCC(=O)N2C(C)CCCC2C)c1 (configuration not stated) | 21.4* | 1.1 | . | -0.9 | -1.4 | . | 5.2 | 0.1
O=C1OCCN1C(=O)[C@H]1[C@H](c2ccc(F)cc2)C(c2cccc(Cl)c2)=NN1c1ccccc1 | 28.1* | -5.1 | . | 1.4 | 1.2 | . | 16.9 | 44.2*
C[C@H](CO)N1C[C@H](C)[C@H](CN(C)S(=O)(=O)c2cccc(F)c2)Oc2ncc(-c3cccc(C(=O)N(C)C)c3)cc2C1=O | -3.3 | 2.4 | . | . | . | . | . | .
CC(=O)Nc1ccc(S(=O)(=O)Nc2nc3ccccc3nc2Nc2cccc(O)c2)cc1 | 9.7 | -5.5 | . | 1.0 | -3.4 | 16.3 | . | .
CC(=O)Nc1ccc(S(=O)(=O)Nc2nc3ccccc3nc2Nc2ccc3ccccc3c2)cc1 | 22.4* | 4.3 | -9.9 | 1.7 | 3.2 | 22.8 | -4.8 | -1.6
O=c1[nH]c2cc3c(cc2cc1CN(Cc1nnnn1CC1CCCO1)C1CCCCC1)OCO3 (configuration not stated) | 22.2* | 19.9 | 13.9 | 3.1 | -0.8 | 1.1 | 4.5 | 0.5
CCOc1ccc(S(=O)(=O)Nc2ccc(C(=O)NCC(c3ccco3)N(C)C)cc2)cc1 (configuration not stated) | 24.6* | -2.2 | . | 1.3 | -4.2 | . | 5.1 | 0.0
Cc1cc(C)c2cc(C#N)c(NCCCN)nc2c1 | -3.2 | . | . | . | . | . | . | .
Clc1ccc(Br)c(-c2nc3ccccc3[nH]2)c1 | -13.1 | 6.8 | . | . | . | . | . | .
C(=C\c1ccco1)/C1=NN(c2ccccc2)C(c2ccco2)C1 (configuration not stated) | 21.8* | -23.4 | 15.1 | 6.9 | 4.8 | 74.0* | 31.6* | 60.1*
O=c1[nH]c(SCc2ccc([N+](=O)[O-])cc2)nc2[nH]ncc12 | -13.6 | -0.7 | -6.0 | -1.1 | 1.5 | 27.6 | . | .
CCOC(=O)c1c(C)[nH]c(C(=O)OC)c1CCC(=O)OC | 2.0 | 2.8 | 10.3 | 0.0 | -1.2 | -15.9 | . | .
COC(=O)c1cc2c(ccn2-c2ccc(F)cc2)n1CC(C)C | 1.9 | -1.9 | -5.6 | -0.4 | 4.5 | 23.4 | . | .
O=C(Nc1ccccn1)c1c(O)c2cccc3c2n(c1=O)CCC3 | -23.0 | -2.5 | 2.3 | 1.2 | 6.8 | 43.0 | . | .
CN1C/C(=C\c2ccc(N3CCOCC3)cc2)C(=O)/C(=C/c2ccc(N3CCOCC3)cc2)C1 | 5.3 | 5.5 | 1.7 | 2.1 | -0.8 | -33.7 | . | .
O=[N+]([O-])c1ccc2nc(NN=Cc3ccc(O)cc3)sc2c1 | 23.4* | 8.2 | . | . | . | . | 24.6* | 31.9*
CC(=O)C1=CCC(c2ccc(F)cc2)N(S(=O)(=O)c2ccc(C)cc2)C1 (configuration not stated) | -3.7 | . | . | . | . | . | . | .
COC(=O)c1ccc(CNC(=O)c2cc(S(=O)(=O)NCc3ccccc3)ccc2C)cc1 | -1.8 | 0.7 | . | . | . | . | . | .
O=C1N=C(N2CCN(c3ccccc3)CC2)S/C1=C\c1cn[nH]c1-c1ccccc1 | -9.2 | -7.3 | 2.5 | 0.4 | -0.9 | 20.5 | . | .
CSCCC(c1nc2ccccc2[nH]1)n1c(=O)c(-c2cc3ccccc3[nH]2)nc2ccccc21 (configuration not stated) | 40.0* | . | . | . | . | . | 34.6* | 59.4*
CCOC(=O)[C@H]1[C@H]2COc3ccc(C)cc3[C@@H]2N2C(=O)c3cc(F)c(F)cc3NC(=O)[C@@]12C | -6.0 | -6.7 | . | -0.9 | 0.2 | . | . | .
COc1ccc(CNC(=O)COc2cc(=O)n(C)c3ccccc23)cc1 | 24.6* | -14.5 | -2.1 | 2.5 | -1.3 | -3.1 | -2.0 | -3.0
N#C/C(C(=O)Nc1ccc(Cl)cc1)=C(/S)Nc1ccccc1 | 25.9* | 7.2 | . | 3.8 | 1.1 | . | 24.1* | 1.6
SMILES | NOD2 RIPK2 PPI | TLR9-MyD88 block | TLR4 MyD88 comp | CHOP UPR activ | XBP1 UPR activ | CHOP inh | NOD2 RIPK2 conf | BLA counter
O=C(Nc1nc2cc3c(cc2s1)OCO3)c1ccc(N2C(=O)CCC2=O)cc1 | 22.4* | 1.4 | . | 2.4 | 0.3 | 46.7 | 32.1* | 30.6*
C=CC(=O)N1C/C(=C/c2ccc(Cl)cc2)C(=O)/C(=C\c2ccc(Cl)cc2)C1 | 45.1* | 8.5 | . | . | . | . | 54.4* | 6.9
Cc1ccc(Cc2nc3ccccc3n2C(CCc2ccccc2)c2nc3ccccc3[nH]2)cc1 (configuration not stated) | -5.0 | . | . | . | . | . | . | .
O=C(CSc1nc2ncc(Br)cc2[nH]1)c1ccc([N+](=O)[O-])cc1 | 21.7* | -5.8 | 4.0 | -2.5 | -0.1 | 14.8 | 13.4 | -4.9
C=C(CN(C)C)C(=O)c1ccc(C)cc1C | 33.2* | 10.9 | . | . | . | . | 93.6* | 30.2*
COc1ccc([N+](=O)[O-])c(S(=O)(=O)c2ccccc2)n1 | 33.0* | . | . | -8.8 | -9.0 | 106.5* | 59.0* | -4.2
O=c1c(-c2cc3ccccc3[nH]2)nc2ccccc2n1C(CCc1ccccc1)c1nc2ccccc2[nH]1 (configuration not stated) | 38.4* | . | . | . | . | . | 36.0* | 61.9*
COCc1cccc(-c2csc(C(C)(NC(C)=O)c3ccc(OC)cc3)n2)c1 (configuration not stated) | -4.4 | . | . | . | . | . | . | .
Cn1c(=O)c2c(SCc3ccccn3)nc(C3CC3)nc2n(C)c1=O | 12.6 | -4.8 | -3.0 | -2.1 | 6.6 | 30.4 | . | .
CCC(C)NC(=O)c1cccc(OCc2c(C)noc2C)c1 (configuration not stated) | -23.8 | 8.3 | 3.6 | -1.3 | -1.4 | 0.9 | . | .
CCCCOc1ccc(C(=O)C(CN2CCOCC2)c2ccccc2)cc1 (configuration not stated) | 7.5 | 9.1 | 5.2 | 37.6 | 14.3 | . | . | .
CCOC(=O)C1(C)Oc2ccccc2C(C(=O)OC)=C1C(=O)OC (configuration not stated) | 2.1 | 0.1 | . | 4.8 | 1.2 | . | . | .
Clc1cccc(-c2nc(-c3ccccn3)no2)c1 | -2.1 | -0.7 | -1.8 | -7.5 | -6.2 | 59.8 | . | .
O=C1C(Cl)=C(Nc2ccc3cn[nH]c3c2)C(=O)c2ccccc21 | 90.6* | 3.2 | . | . | . | 106.6* | 79.0* | 28.5*
O=C(/C=C/c1cccnc1)/C=C/c1cccnc1 | 22.8* | 6.6 | . | . | . | 97.4* | 48.4* | 3.7
CSC1=NC=C(C#N)C2=NC(c3c(Cl)cccc3Cl)NN12 (configuration not stated) | -7.0 | . | . | . | . | . | . | .
COc1ccccc1C(=O)Nc1ccc(C)cc1C(=O)c1ccccc1 | 22.4* | -3.4 | -1.5 | -1.4 | -1.6 | 50.6 | -10.1 | -4.5
COc1cc(F)ccc1-c1cc(C(=O)NCc2ccc(F)cc2)[nH]n1 | -10.1 | . | . | . | . | . | . | .
